Experimental data from ChEMBL document CHEMBL1124208, “Retro-inverso concept applied to the complete inhibitors of enkephalin-degrading enzymes” (J Med Chem, 1988).

Experiments:
[1] = Inhibition of [3H]Leu-enkephalin binding to aminopeptidase; set-up: species or system Sus scrofa
In short: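 Uses commercial purified pig kidney aminopeptidase N without further purification. Enzyme preincubated 15 min at 25 °C with inhibitor in 50 mM Tris-HCl pH 7.0. [3H]Leu-enkephalin then added at 10 nM final (Km 50 μM) and the reaction stopped with HCl. IC50 by log probit analysis of five inhibitor concentrations, mean ± SEM of four independent experiments.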

[2] = Inhibition of [3H]Leu-enkephalin binding to Dipeptidyl aminopeptidase (DAP); set-up: species or system Rattus norvegicus
In short: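 Membrane-bound DAP partially purified from rat brain. […] IC50 by log probit analysis of five inhibitor concentrations, mean ± SEM of four independent experiments.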

Neprilysin = target: T1, Neprilysin (Oryctolagus cuniculus, UniProt P08049); assay: Inhibition of [3H]Ala2-Leu-enkephalin binding to Neutral endopeptidase (NEP)
T1 sequence (P08049 whole entry): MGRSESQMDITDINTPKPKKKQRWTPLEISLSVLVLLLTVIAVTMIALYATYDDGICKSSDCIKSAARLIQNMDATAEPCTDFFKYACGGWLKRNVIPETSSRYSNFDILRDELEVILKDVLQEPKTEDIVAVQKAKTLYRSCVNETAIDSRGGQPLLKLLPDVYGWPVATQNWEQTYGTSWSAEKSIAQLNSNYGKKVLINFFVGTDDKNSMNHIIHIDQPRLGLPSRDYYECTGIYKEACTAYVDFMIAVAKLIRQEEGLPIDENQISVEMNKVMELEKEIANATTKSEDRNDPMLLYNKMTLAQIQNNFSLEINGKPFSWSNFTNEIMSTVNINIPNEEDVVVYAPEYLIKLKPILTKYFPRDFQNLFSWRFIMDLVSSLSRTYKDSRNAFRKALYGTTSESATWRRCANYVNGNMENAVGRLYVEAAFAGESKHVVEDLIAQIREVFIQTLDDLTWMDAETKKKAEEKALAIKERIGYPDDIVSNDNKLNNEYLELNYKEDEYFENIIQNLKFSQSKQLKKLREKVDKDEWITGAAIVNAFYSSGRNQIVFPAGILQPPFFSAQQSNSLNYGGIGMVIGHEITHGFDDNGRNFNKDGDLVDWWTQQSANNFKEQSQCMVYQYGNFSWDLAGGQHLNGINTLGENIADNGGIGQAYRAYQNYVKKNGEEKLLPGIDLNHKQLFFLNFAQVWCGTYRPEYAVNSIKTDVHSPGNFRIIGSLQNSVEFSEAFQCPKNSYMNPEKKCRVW
In short: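 NEP purified to homogeneity from rabbit kidney (single 94 kD band on SDS-PAGE), 1 pmol/100 μL final. Enzyme preincubated 15 min at 25 °C with or without increasing inhibitor in 50 mM Tris-HCl pH 7.0. [3H]D-Ala2-Leu-enkephalin then added at 20 nM final and the reaction stopped after 30 min with HCl. IC50 from log probit analysis of five inhibitor concentrations, mean ± SEM of four independent experiments.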

Row | SMILES | IC50 [1] [µM] | IC50 [2] [nM] | IC50 (Neprilysin) [nM]
1 | O=C(O)CC(=O)N[C@H](Cc1ccccc1)C(=O)NO | ~20 | ~32000 | 3350
2 | O=C(O)CC(=O)N[C@H](CC(=O)NO)Cc1ccccc1 | 150 | 450 | 2.5
3 | CN(O)C(=O)[C@@H](Cc1ccccc1)NC(=O)CC(=O)O | – | – | 6070
4 | CN(O)C(=O)C[C@@H](Cc1ccccc1)NC(=O)CC(=O)O | > 100 | – | 1730
5 | O=C(O)CC(=O)N[C@@H](CC(=O)NO)Cc1ccccc1 | 2 | 140 | 0.5
6 | O=C(O)CC(=O)N[C@@H](Cc1ccccc1)C(=O)NO | 400 | 2000 | 2500
7 | CC(C(=O)O)C(=O)NC(CC(=O)NO)Cc1ccccc1 (stereo unspecified) | 8.6 | 17.5 | 1.6
8 | O=C(CC(Cc1ccccc1)NC(=O)C(Cc1ccccc1)C(=O)O)NO (stereo unspecified) | 6.2 | 32.5 | 3.7
9 | O=C(O)CNC(=O)C(CC(=O)NO)Cc1ccccc1 (racemic) | 2 | 21 | –
10 | O=C(O)CNC(=O)C(Cc1ccccc1)C(=O)NO (racemic) | 100 | 35000 | –
11 | O=C(CC(Cc1ccccc1)C(=O)NC(Cc1ccccc1)C(=O)O)NO (racemic) | 0.13 | – | 2.5
12 | C[C@H](NC(=O)[C@@H](CC(=O)NO)Cc1ccccc1)C(=O)O (racemic) [KELATORPHAN] | 0.38 | 0.9 | 1.7
13 | CC(C(=O)O)C(=O)NC(Cc1ccccc1)C(=O)NO (stereo in doubt; 8) | 6.1 | 2700 | 945
14 | CC(C(=O)O)C(=O)NC(Cc1ccccc1)C(=O)NO (stereo in doubt; 9) | ~100 | 71 | 320
